System: U2OS
Experiment: Multiplex assay against U2OS
Type: toxicity, cell-based
Conditions: human
Outline: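 Live cells were stained at seeding with Hoechst33342, BioTracker Green Microtubule Cytoskeleton Dye, MitoTracker Red and Annexin V Alexa Fluor 680. Following compound addition, they were imaged on a CQ1 microscope at 37°C and 5% CO2 and gated by CellPathfinder machine learning into Hoechst high-intensity objects or normal cells, with normal cells split into healthy, pyknosed or fragmented nuclei and pyknosed cells into mitotic or apoptotic. Tubulin, mitochondrial-mass and membrane-permeability phenotypes are per cents of healthy-nucleus cells.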

[1] = 12 h, 1 µM, compound concentration 1 uM, replicate 1
[2] = 12 h, 1 µM, compound concentration 1 uM, replicate 2
[3] = 12 h, 10 µM, compound concentration 10 uM, replicate 1
[4] = 12 h, 10 µM, compound concentration 10 uM, replicate 2
[5] = 24 h, 1 µM, compound concentration 1 uM, replicate 1
[6] = 24 h, 1 µM, compound concentration 1 uM, replicate 2
[7] = 24 h, 10 µM, compound concentration 10 uM, replicate 1
[8] = 24 h, 10 µM, compound concentration 10 uM, replicate 2

Structure (SMILES): Cc1ccc(NC(=O)Nc2cc(C(F)(F)F)ccc2F)cc1Nc1ccc2c(c1)NC(=O)/C2=C\c1ccc[nH]1
- Population Apoptotic (%) [1]: 32%
- Population Fragmented Nuclei (%) [1]: 15%
- Population Healthy Nuclei (%) [1]: 66%
- Population Hoechst High Intensity Objects (%) [1]: 2%
- Population Membrane Permeable-Phenotype (%) [1]: 87%
- Population Mitochondria Different-Phenotype (%) [1]: 7%
- Population Mitotic Cells (%) [1]: 68%
- Population Normal (%) [1]: 97%
- Population Pyknosed Nuclei (%) [1]: 18%
- Population Tubulin-Different-Phenotype (%) [1]: 65%
- Total Cell Count [1]: 153
- Population Apoptotic (%) [2]: 33%
- Population Fragmented Nuclei (%) [2]: 24%
- Population Healthy Nuclei (%) [2]: 57%
- Population Hoechst High Intensity Objects (%) [2]: 12%
- Population Membrane Permeable-Phenotype (%) [2]: 91%
- Population Mitochondria Different-Phenotype (%) [2]: 18%
- Population Mitotic Cells (%) [2]: 66%
- Population Normal (%) [2]: 87%
- Population Pyknosed Nuclei (%) [2]: 17%
- Population Tubulin-Different-Phenotype (%) [2]: 59%
- Total Cell Count [2]: 88
- Population Apoptotic (%) [3]: 22%
- Population Fragmented Nuclei (%) [3]: 2%
- Population Healthy Nuclei (%) [3]: 91%
- Population Hoechst High Intensity Objects (%) [3]: 2%
- Population Membrane Permeable-Phenotype (%) [3]: 11%
- Population Mitochondria Different-Phenotype (%) [3]: 22%
- Population Mitotic Cells (%) [3]: 77%
- Population Normal (%) [3]: 97%
- Population Pyknosed Nuclei (%) [3]: 6%
- Population Tubulin-Different-Phenotype (%) [3]: 27%
- Total Cell Count [3]: 204
- Population Apoptotic (%) [4]: 66%
- Population Fragmented Nuclei (%) [4]: 8%
- Population Healthy Nuclei (%) [4]: 87%
- Population Hoechst High Intensity Objects (%) [4]: 11%
- Population Membrane Permeable-Phenotype (%) [4]: 5%
- Population Mitochondria Different-Phenotype (%) [4]: 29%
- Population Mitotic Cells (%) [4]: 33%
- Population Normal (%) [4]: 88%
- Population Pyknosed Nuclei (%) [4]: 3%
- Population Tubulin-Different-Phenotype (%) [4]: 19%
- Total Cell Count [4]: 147
- Population Apoptotic (%) [5]: 75%
- Population Fragmented Nuclei (%) [5]: 14%
- Population Healthy Nuclei (%) [5]: 52%
- Population Membrane Permeable-Phenotype (%) [5]: 85%
- Population Mitochondria Different-Phenotype (%) [5]: 11%
- Population Mitotic Cells (%) [5]: 25%
- Population Pyknosed Nuclei (%) [5]: 32%
- Population Tubulin-Different-Phenotype (%) [5]: 36%
- Total Cell Count [5]: 205
- Population Apoptotic (%) [6]: 76%
- Population Fragmented Nuclei (%) [6]: 31%
- Population Healthy Nuclei (%) [6]: 44%
- Population Hoechst High Intensity Objects (%) [6]: 4%
- Population Membrane Permeable-Phenotype (%) [6]: 94%
- Population Mitochondria Different-Phenotype (%) [6]: 12%
- Population Mitotic Cells (%) [6]: 23%
- Population Normal (%) [6]: 95%
- Population Pyknosed Nuclei (%) [6]: 23%
- Population Tubulin-Different-Phenotype (%) [6]: 53%
- Total Cell Count [6]: 118
- Population Apoptotic (%) [7]: 26%
- Population Fragmented Nuclei (%) [7]: 2%
- Population Healthy Nuclei (%) [7]: 89%
- Population Hoechst High Intensity Objects (%) [7]: 1%
- Population Membrane Permeable-Phenotype (%) [7]: 8%
- Population Mitochondria Different-Phenotype (%) [7]: 22%
- Population Mitotic Cells (%) [7]: 73%
- Population Normal (%) [7]: 98%
- Population Pyknosed Nuclei (%) [7]: 7%
- Population Tubulin-Different-Phenotype (%) [7]: 31%
- Total Cell Count [7]: 302
- Population Apoptotic (%) [8]: 16%
- Population Fragmented Nuclei (%) [8]: 6%
- Population Healthy Nuclei (%) [8]: 87%
- Population Hoechst High Intensity Objects (%) [8]: 8%
- Population Membrane Permeable-Phenotype (%) [8]: 7%
- Population Mitochondria Different-Phenotype (%) [8]: 32%
- Population Mitotic Cells (%) [8]: 83%
- Population Normal (%) [8]: 91%
- Population Pyknosed Nuclei (%) [8]: 5%
- Population Tubulin-Different-Phenotype (%) [8]: 18%
- Total Cell Count [8]: 205
